The sample as a whole holds a higher share of hits than the screen did.
HCT116 PTEN-null: suppresses growth of cells with PTEN deletion. HCT116 PTEN-null viability, CellTiter-Glo, 60 h; hits give low values. viability, % at 10 µM. 140,000 compounds, 1.2% hits. AID 827;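 active = viability at or below a set limit, 4 SD under the median of all tested compounds, cut at about 3.7% in these data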;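 also: PTEN knockout HCT116 line with beta catenin targeted HCT116 as companion control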
HUVEC inhibit: blocks proliferation of human endothelial cells; HUVEC proliferation, CellTiter-Glo luminescence, 72 h; hits give low values; viability, % at 10 µM (by protocol); 86,000 compounds, 1.1% hits; AID 648;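 active = viability at or below 30%; inactive = viability above 30%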;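 also: 100% = median luminescence of DMSO-only cell control wells on each plate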
Lung fibro prol: blocks proliferation of human lung fibroblasts; LL 47 human lung fibroblast viability, ATP luminescence; hits give low values; viability, % at 10 µM; 85,000 compounds, 1.1% hits;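 active = viability at or below 50% in the single dose screen; inactive = viability above 50%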;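 also: compound exposure lasted 72 h before the ATP readout; 100% = median luminescence of untreated cell-only wells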
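Material: human LL 47 lung fibroblast cells; quantity: 1,150 cells/well; medium: IMEM plus 15% FBS; doses: 0.1% DMSO in all compound wells; timing: overnight attachment after seeding, then 72 h compound exposure at 37 °C; detection: CellTiter-Glo luminescence; measure: % viability of median cell-only signal; controls: cell-only wells, no compound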
H69AR growth 86K: blocks growth of human H69AR lung tumor cells | H69AR lung tumor viability, ATP luminescence, 72 h; hits give low values | AID 598 | 85,000 compounds, 6% hits | viability, % at 10 µM;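 active = viability at or below 40%; inactive = viability above 40%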;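 also: multidrug resistant small cell line overexpressing MRP-1 efflux transporter; 100% = mean luminescence of untreated control wells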
HCT116 bCat-KO: beta-catenin-lacking colon tumor cell growth suppression; HCT116 beta-catenin knockout viability, CellTiter-Glo, 60 h; hits give low values; viability, % at 10 µM; 140,000 compounds, 1.5% hits; AID 818;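 active = viability at or under a set limit, the compound median less 4 SD, cut at about 6% in these data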;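 also: 0% = Hyamine 1622 control at 20 µM and 100% = untreated cell control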
Numbers without * were called inactive; / = no result given.

SMILES	HCT116 PTEN-null	HUVEC inhibit	Lung fibro prol	H69AR growth 86K	HCT116 bCat-KO
O=C(CCC(=O)OCc1ccc(C(=O)Oc2ccccc2)cc1)Nc1cccc2ccccc12	90	/	/	/	93
CC1=C(C)/C(=N\OS(=O)(=O)c2ccccc2)C=CC1=O	17	3.8*	3.5*	1.5*	34
O=c1cc(CO)oc(C(Nc2ccccn2)c2cccc(F)c2)c1O (centres undefined)	113	102	97	91	102
CCOc1ccc(N(CC(=O)Nc2ccccc2C)S(=O)(=O)c2c(C)noc2C)cc1	12	50	49*	19*	10
COC(=O)c1ccccc1NC(=S)N(Cc1ccc2c(c1)OCO2)Cc1cc2cc(OC)ccc2[nH]c1=O	73	/	/	/	75
Cc1cc(C)n(-c2nnc3n2N=C(c2c[nH]c4ccccc24)CS3)n1	18	58	55	17*	17
CC(CC(=O)Nc1nc2ccccc2[nH]1)c1ccccc1 (centres undefined)	70	88	91	12*	71
CCSC1=C(C#N)C(c2ccccc2OC)CC(=O)N1 (centres undefined)	94	113	98	87	92
COc1ccc(NC(=O)COC(=O)CCCN2C(=O)c3ccccc3C2=O)cc1Cl	99	/	/	/	85
O=S(=O)(CCN1CCN(C(c2ccccc2)c2ccccc2)CC1)C(F)(F)F	25	79	73	4.4*	9
Cn1ccnc1SCC(=O)Nc1ccc2nc(SCC(=O)NC3CC3)sc2c1	103	92	95	37*	86
Cc1nn(CC(=O)OC(C)C(=O)Nc2ccccc2[N+](=O)[O-])c(C)c1[N+](=O)[O-] (centres undefined)	95	/	/	/	89
C1CNCCOCCNCCN1	92	93	106	108	99
CCOc1ccc2nc(NC(=O)CSc3nc4cccnc4n3C)sc2c1	74	68	97	26*	81
CN1CCN(C2=Cc3cc(Cl)ccc3Sc3cc(F)ccc32)CC1	7	4.9*	87	51	1.3*
CCOC(=O)CNS(=O)(=O)c1cc(-c2n[nH]c(=O)c3ccccc23)ccc1C	97	99	102	87	88
Cc1cccc(S(=O)(=O)NNC(=O)c2sc(C)nc2C)c1	101	/	/	/	92
CCN(CC)c1ccc(N=Cc2ccc([N+](=O)[O-])o2)cc1	1.9*	/	/	/	4.7*
COc1ccc(-c2nc(Cn3c(SCc4cccc(F)c4)nc4ccncc43)c(C)o2)cc1OC	68	58	87	54	64
CCOC(=O)N1CCN(S(=O)(=O)c2ccc(F)cc2)CC1	93	88	102	104	105
C=C(C)COc1ccc(-c2[nH]ncc2-c2ccc(Br)cc2)c(O)c1	2.2*	/	/	/	1.8*
Cc1cc(NC(=O)C2CCCCC2)nc2c1c(=O)oc1ccccc12	92	/	/	/	91
CCOc1cc2[nH]c(=O)n(CCCCCC(=O)NCc3ccc4c(c3)OCO4)c(=O)c2cc1OCC	/	31	34*	18*	/
COc1ccccc1NC(=O)N(Cc1ccco1)Cc1cc2ccc(C)c(C)c2[nH]c1=O	24	59	55	17*	17
Fc1cccc2sc(Nc3nnc(-c4ccccc4)o3)nc12	17	6.8*	56	57	24
SMILES	HCT116 PTEN-null	HUVEC inhibit	Lung fibro prol	H69AR growth 86K	HCT116 bCat-KO
CCC1CCCCN1Cc1ccc(OC)c(C)c1C (centres undefined)	82	96	104	77	87
CCOC(=O)/C(=C\c1cccnc1)C(=O)c1cc(C(C)=O)c(Nc2ccccc2)s1	2.2*	4.1*	19*	1.8*	2.2*
N#Cc1cc2c(nc1SCC(=O)Nc1sc3c(c1C#N)CCC3)CCCCC2	75	79	86	20*	84
CC(OC(=O)Cc1c(F)cccc1Cl)C(=O)NCCC1=CCCCC1 (centres undefined)	91	/	/	/	87
Cc1nn2c(N3CCN(C(=O)c4ccco4)CC3)cc(C(C)(C)C)nc2c1-c1ccc(Cl)cc1	67	/	/	/	79
COc1ccc(/C=N/NC(=O)c2ccc(N(C)S(=O)(=O)c3ccccc3)cc2)cc1OC	88	/	/	/	95
O=S(=O)(CCN(CCS(=O)(=O)C(F)(F)F)CC1CCCO1)C(F)(F)F (centres undefined)	1.5*	93	44*	98	1.6*
COC(=O)CCC/C=C1\SC[C@@H](NC(=O)c2ccccc2)C1NC(C)=O (some centres undefined)	101	/	/	/	96
CCN1C(=O)C(O)(CC(=O)c2ccc3c(c2)OCCO3)c2ccccc21 (centres undefined)	93	100	97	103	104

Screening data deposited in PubChem by SRMLSC.
